Article PMC11382307 (Asian Journal of Pharmaceutical Sciences, 2024)

Test system: bEnd.3 cells
Assay: In vitro cellular uptake in bEnd.3 cells
Assay type: in vitro ADME
Conditions: for cellular uptake observed by confocal imaging: 10 µM FITC-labelled peptide or free FITC, confocal microscopy
Procedure, shortened: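 bEnd.3 cells were seeded at 5 × 10^4/cm2 for 24 h, untreated or pretreated with poly-lysine (4 kDa, 20 µM, 1 h). They were exposed to 10 µM FITC-peptide or free FITC for 10 min, 30 min or 2 h, washed with cold PBS and fixed in 4 % PFA. Staining was DiD (10 µM, 30 min) or Hoechst, followed by confocal imaging. Flow cytometry was run on trypsinised cells (Ex 488/Em 525 nm). Mean ± SD, n = 3.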

[1] = 10 µM FITC-labelled peptide, 2 h, flow cytometry, n = 3

Row | Compound | cellular uptake observed by confocal imaging (2 h) | adsorption to cell membrane (10 µM FITC-labelled peptide, 10 min, confocal) | cellular uptake relative to HNSS [1] | fluorescence intensity of cellular uptake relative to HNG [1]
1 | O=C1OC2(c3ccc(O)cc3Oc3cc(O)ccc32)c2ccc(N=C=S)cc21 [free FITC, reference compound] | weak cellular uptake |  |  | 
2 | MAPRGFSCLLLLTGEIDLPVKRRAGGR(d)-Dmt-KF-NH2 [HNRS] | weak cellular uptake | adsorbed on the plasma membrane | 13.9% | 1.5 fold
